PPC-1+TRAIL kill: compounds killing PPC-1 cancer cells with TRAIL present, primary screen, TRAIL potentiator project, ATPLite luminescence, uHTS; PPC-1 cells + TRAIL, ATPLite viability luminescence; 220,000 compounds, 0.41% hits; AID 1443, 2008; cell killing (% activity), % at 4 µM or 5 µM;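 active = cell killing above 50% in the first pass at 4 µM, then a duplicate retest at 5 µM averaging 50% or more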;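 note: plate controls were cells with TRAIL plus DMSO for no effect and medium-only wells lacking cells for full effect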
C8 TRAIL sens: viability loss with TRAIL in NB7+C8 cells, primary screen, TRAIL sensitizer project, cell-based, ATPlite luminescence | inhibition (viability loss, TRAIL sensitization), % at 10 µM | 360,000 compounds, 1% hits | AID 624354, 2012;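 active = compounds causing at least 50% loss of cell viability in the single-dose screen, relative to plate controls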
FLuc inh counter: firefly luciferase enzyme inhibitors, primary screen, artefact control for luciferase-based inhibitor screens, biochemical, luminescence, ATPLite; Luciferin 4-monooxygenase (Photinus pyralis), P08659; inhibition, % at 10 µM; 10 min; AID 1006, 2008; 200,000 compounds, 1.5% hits;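 active = inhibition above about 50% when tested at 10 µM, limit read from the data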
Target sequence (P08659 whole entry, looked up): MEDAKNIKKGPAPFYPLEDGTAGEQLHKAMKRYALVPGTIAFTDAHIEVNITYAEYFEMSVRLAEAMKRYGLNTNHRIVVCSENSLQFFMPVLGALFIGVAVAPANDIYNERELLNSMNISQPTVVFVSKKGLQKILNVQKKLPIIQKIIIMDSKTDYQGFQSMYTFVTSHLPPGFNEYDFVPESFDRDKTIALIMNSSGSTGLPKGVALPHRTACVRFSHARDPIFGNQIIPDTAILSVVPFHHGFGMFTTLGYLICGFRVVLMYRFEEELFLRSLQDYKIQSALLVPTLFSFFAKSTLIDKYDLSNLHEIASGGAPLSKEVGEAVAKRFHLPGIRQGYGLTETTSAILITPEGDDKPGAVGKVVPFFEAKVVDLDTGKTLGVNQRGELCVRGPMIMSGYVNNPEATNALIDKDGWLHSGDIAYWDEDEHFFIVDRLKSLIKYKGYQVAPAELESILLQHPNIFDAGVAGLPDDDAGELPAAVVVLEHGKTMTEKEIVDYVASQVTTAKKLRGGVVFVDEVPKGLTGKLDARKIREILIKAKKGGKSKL
Platelet DG rel: inhibitors of platelet dense granule secretion, primary screen, cell-based, MLPCN, human platelets; inhibition, %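 (compounds screened at 7.5 µM in platelet-rich plasma)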; human platelet-rich plasma, SFLLRN dense granule ATP release, luminescence; 300,000 compounds, 0.22% hits;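 active = mean replicate score, as percent of positive control, at or above 50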
FLuc stim CS: FLuc activators, initial screening, artefact control for FLuc-dependent activation tests, biochemical, ATPlite luminescence; ATPlite luciferase biochemical, 10 min; 0 = ATP-free wells, 1 = DMSO control; Luciferin 4-monooxygenase (Photinus pyralis), P08659; 200,000 tested, under 10 active; activation factor at 10 µM;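 active = luciferase activation factor, scaled between plate controls, of at least 2 with compound at 10 µM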
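Material: Luciferase/luciferin reagent mix; Doses: test compounds dosed from 2 mM stocks in 100% DMSO; Schedule: 10 min incubation after luciferase reagent addition, room temperature; Measured by: luminescence from luciferase reaction; Read-out: luminescence gain marking luciferase activators.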
An asterisk follows results filed as active; x = no result given. Compounds with a hit are over-represented: about 1.6% of the library has one in this group of screens.

SMILES	PPC-1+TRAIL kill	C8 TRAIL sens	FLuc inh counter	Platelet DG rel	FLuc stim CS
Cc1noc(/C=C/Nc2ccc(F)cc2F)c1[N+](=O)[O-]	3	3	1	20	1
COc1ccc(-c2ccc(-c3nnn(CC(=O)N4CCOCC4)n3)cc2)cc1	0	52*	74*	1	0.3
Cc1nonc1C(=O)N/N=C/c1cccc(O)c1	9	-7	12	57*	0.9
COc1cccc(C(=O)Nc2cc3c(cc2Cl)OCCCO3)c1	19	40	65*	15	0.4
CCC(c1nnnn1-c1ccc2c(c1)OCCO2)N1CCN(c2cccc(C)c2C)CC1 (stereo not drawn)	x	2	x	x	x
COc1c(Cl)cnn(-c2ccccc2)c1=O	30	-9	-20	2	1.2
CCN1/C(=C/c2ccc3ccccc3[n+]2CC)C=Cc2ccccc21	39	59*	14	18	0.9
Fc1ccc2c(c1)[C@H]1OCC[C@H]1[C@@H](c1ccco1)N2	15	-14	-5	1	1.1
CCN(CC)CCNc1ccc(CO)c2oc3ccccc3c(=O)c12	x	4	x	x	x
Cc1ccc(Nc2nc(COC(=O)C3CC3)cs2)cc1	12	12	53*	7	0.5
CCc1ccc(NC(=O)c2nc(S(=O)(=O)Cc3ccccc3)ncc2Cl)cc1	x	96*	x	11	x
COc1ccc(C2C(=O)c3ccccc3C2=O)c(OC)c1	13	-6	-5	5	1.1
Nc1ccc(-c2nc3ncccc3o2)c(Cl)c1	22	53*	72*	6	0.3
CC(C)N=c1cc2n(-c3ccc(Cl)cc3)c3ccccc3nc-2cc1Nc1ccc(Cl)cc1	x	81*	x	5	x
Cn1c(=O)c(C(=O)Nc2ccccn2)c(O)c2ccccc21	36	62*	67*	11	0.3
CCCCCCCNC(=O)C1(CC2CC(c3ccc(Cl)cc3)=NO2)CCNCC1 (stereo not drawn)	x	71*	x	2	x
C=C1C(=O)C=C2CN(C(=O)c3ccccc3)[C@@](Cc3ccc(F)cc3)(C(=O)OC)[C@@H]12	13	73*	-12	5	1.1
N#C/C(=C\c1ccccc1)C(=O)N(c1ccccn1)C1CCCCC1	59*	-13	-4	-13	1
COc1ccc(NC(=O)C2(C)Cc3c(-c4cccc(C(F)(F)F)c4)ccnc3O2)cc1OC (stereo not drawn)	x	16	x	x	x
COCCNC(=O)/C(C#N)=C/c1ccc2c(c1)OCO2	8	-1	3	6	1
CC(C)Oc1ccc2c(=O)c(-c3ccccc3)coc2c1	37	21	61*	11	0.4
C[C@@H]1CCCCO[C@H](CN(C)C(=O)Cc2ccccc2)[C@@H](C)CN([C@H](C)CO)C(=O)c2cc(N(C)C)ccc2O1	x	16	x	x	x
COc1ccc2cc(-c3cccnc3)ncc2c1	x	32	x	x	x
N#Cc1cccc(NCC(=O)Nc2ccc3c(c2)OCCO3)c1	22	28	65*	-7	0.3
O=C(NC1CCCC1)C1c2ccccc2OCC(=O)N1Cc1ccc2c(c1)OCO2 (stereo not drawn)	x	-1	x	x	x
SMILES	PPC-1+TRAIL kill	C8 TRAIL sens	FLuc inh counter	Platelet DG rel	FLuc stim CS
CCOc1ccc(N=Cc2c(C)[nH]n(-c3nc4ccccc4[nH]3)c2=O)cc1	74*	87*	70*	-1	0.3
N#CCCN(Cc1ccccc1)C(C(=O)NC1CCCCC1)c1cc2ccccc2o1 (stereo not drawn)	x	7	x	x	x
N#C/C(=C\c1ccc(N2CCOCC2)o1)c1ccccc1	15	-3	16	12	0.8
Cc1cccnc1C1=NOC(Cc2ccccc2)C(=O)N1Cc1ccc2c(c1)OCO2 (stereo not drawn)	x	-15	x	x	x
CN1/C(=C/C(=O)c2cccs2)Sc2ccccc21	46	57*	77*	-6	0.2
Cc1ccccc1/C(N)=N/OC(=O)c1ccc(F)cc1	22	24	92*	7	0.1
O=c1oc(-c2ccccc2)nc2sc3c(c12)CCC3	19	0	26	-9	0.7
CC(C)(C)c1ccc(C(O)CCCN2CCC(C(O)(c3ccccc3)c3ccccc3)CC2)cc1 (stereo not drawn)	32	60*	-4	7	1
CCOC(=O)C1=C[C@@H](C(C)(C)C)N(S(=O)(=O)c2ccc(C)cc2)[C@H]1c1ccc(C)cc1	x	4	x	x	x
COc1ccccc1CNC(=O)Nc1nnc([C@H]2C[C@H](O)[C@@H](CO)O2)s1	x	-2	x	x	x
COc1ccc(-c2cc(C(=O)N3CCOCC3)no2)cc1	x	51*	x	1	x
COC1=CC(=O)OC(c2cccc(C(F)(F)F)c2)C1 (stereo not drawn)	x	-15	x	x	x
CCOC(=O)C1=CCC(C(C)(C)C)N(S(=O)(=O)c2ccc(C)cc2)C1 (stereo not drawn)	x	17	x	x	x
CC1(C)Cc2c(sc(NC(=O)c3ccco3)c2C#N)CO1	44	42	75*	3	0.2
CCOC(=O)COc1ccc(S(=O)(=O)N2CCN(C(=O)OCC)CC2)cc1	-15	1	-1	-9	1
COc1ccc(C#Cc2c(-c3ccsc3)oc3ccc(N4CCOCC4)cc23)cc1	x	21	x	-6	x
Cc1ccc2nc(-c3ccc(NC(=O)C(C)Sc4nncs4)cc3)sc2c1 (stereo not drawn)	x	52*	x	5	x
Cc1cc(NC(=O)c2ccc3c(c2)OCO3)no1	19	51*	62*	0	0.4
CN(C)c1cccc(C(=O)N/N=C/c2ccsc2)c1	31	58*	90*	5	0.1
COc1ccc(OC)c(NC(=O)C2(C)CCN2C(=O)CCC2CCCC2)c1 (stereo not drawn)	x	-8	x	x	x
CCc1nc2c(OCCC3CCCCC3)cccn2c1N(C)C(=O)c1cccs1	x	14	x	x	x
CNc1ncnc2c1ncn2[C@H]1CN(Cc2cccnc2)C[C@@H](CO)O1	x	-13	x	x	x
COc1ccc(/C=N/c2c(-c3ccco3)nc3ccccn23)cc1OC	18	6	80*	11	0.2
Fc1ccccc1Nc1nc2ccccc2o1	x	26	x	58*	x
CC1(C)CC(N2CCC(=O)NC2=S)CC(C)(C)N1	x	9	x	69*	x
SMILES	PPC-1+TRAIL kill	C8 TRAIL sens	FLuc inh counter	Platelet DG rel	FLuc stim CS
Cc1cc(N/N=C/c2ccccc2O)nc(-c2ccccc2O)n1	39	19	61*	-19	0.4
O=C(Cn1ncc(Cl)c(Cl)c1=O)c1ccc(Cl)cc1	10	95*	-1	0	1
CCOC(=O)Cc1csc(NC(=O)c2cc3ccccc3o2)n1	14	38	36	5	0.6
O=C1C(=O)c2ccccc2C(O)=C1c1ccccc1F	-2	0	x	12	x
CCCNC(=O)c1noc2c1CCc1cc(OC)ccc1-2	44	43	78*	-1	0.2
CCCc1nnc(NC(=O)c2nc(S(=O)(=O)Cc3ccc(C)cc3)ncc2Cl)s1	x	25	x	-21	x
CC1(C)CC2(C)OC2C2(C1)N=NC(=Nc1ccccc1)O2 (stereo not drawn)	x	17	x	x	x
O=C(COC(=O)c1ccccc1NC(=O)C1CC1)c1ccc2c(c1)OCCO2	11	x	72*	3	0.3
